Measured values from ChEMBL document CHEMBL1811832, “Transformation of isosteviol lactam by fungi and the suppressive effects of its transformed products on LPS-induced iNOS expression in macrophages” (2011).

System: RAW264.7
Assay: Antiinflammatory activity against mouse RAW264.7 cells assessed as inhibition of LPS-induced iNOS mRNA expression at 10 uM after 24 hrs by RT-PCR relative to control
Format: functional
Procedure, shortened: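 Murine RAW 264.7 macrophages stimulated with LPS 100 ng/mL for 4 h, then treated with compound at 10 μM for 24 h with LPS still present; dexamethasone as reference. Total RNA extracted with TRIzol, oligo(dT)-primed cDNA, real-time PCR (50 cycles, dissociation-curve check). iNOS mRNA expressed as fold relative to LPS-only cells; mean ± SEM, n = 3, paired two-tailed t-test.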

SMILES: C[C@@]12CC[C@H]3[C@]4(C)CCC[C@@](C)(C(=O)O)[C@H]4C[C@H](O)[C@]3(CC(=O)N1)C2
- fold change (FC): 0.61

SMILES: C[C@@]12CCC[C@@](C)(C(=O)O)[C@H]1CC[C@]13CC(=O)N[C@](C)(C1)[C@@H](O)C[C@H]32
- fold change (FC): 0.13

SMILES: C[C@]12CC[C@H]3[C@]4(C)CCC[C@@](C)(C(=O)O)[C@H]4CC[C@@]3(C1)[C@H](Cl)C(=O)N2
- fold change (FC): 0.85

SMILES: CC1=C[C@@]2(CC#N)[C@@H](O)C[C@H]3[C@@](C)(CCC[C@@]3(C)C(=O)O)[C@@H]2CC1
- fold change (FC): 0.12

SMILES: CC1=C[C@@]2(CC#N)CC[C@H]3[C@](C)([C@@H]2CC1)[C@@H](O)CC[C@@]3(C)C(=O)O
- fold change (FC): 0.43

SMILES: C=C1C[C@@]2(CC#N)CC[C@H]3[C@@](C)(CCC[C@@]3(C)C(=O)O)[C@@H]2C[C@H]1Cl
- fold change (FC): 0.3

SMILES: CCO[C@@H]1C[C@@H]2[C@@](CC#N)(C=C1C)CC[C@H]1[C@@]2(C)CCC[C@@]1(C)C(=O)O
- fold change (FC): 0.21

SMILES: CO[C@H]1C[C@@H]2[C@@](CC#N)(C=C1C)CC[C@H]1[C@@]2(C)CCC[C@@]1(C)C(=O)O
- fold change (FC): 0.2

SMILES: CC1=CC[C@@H]2[C@](CC#N)(CC[C@H]3[C@@]2(C)CCC[C@@]3(C)C(=O)OCCO)C1
- fold change (FC): 0.5

SMILES: CC1=C[C@@]2(CC#N)CC[C@H]3[C@@](C)(CCC[C@@]3(C)C(=O)O)[C@@H]2CC1
- fold change (FC): 0.48

SMILES: CC1=CC[C@@H]2[C@](CC#N)(CC[C@H]3[C@@]2(C)CCC[C@@]3(C)C(=O)O)C1
- fold change (FC): 0.63

SMILES: C[C@@H]1C[C@H]2[C@@H]3CCC4=CC(=O)C=C[C@]4(C)[C@@]3(F)[C@@H](O)C[C@]2(C)[C@@]1(O)C(=O)CO [DEXAMETHASONE]
- fold change (FC): 0.16

SMILES: C[C@@]12CC[C@@H]3[C@@](CC[C@H]4[C@@]3(C)CCC[C@@]4(C)C(=O)O)(CC(=O)N1)C2 [ISOSTEVIOL LACTAM]
- fold change (FC): 0.15

SMILES: C[C@@]12CC[C@@H]3[C@@](CC[C@H]4[C@@]3(C)CCC[C@@]4(C)C(=O)O)(C/C1=N\O)C2 [ISOSTEVIOL OXIME]
- fold change (FC): 0.15

SMILES: C[C@@]12CC[C@@H]3[C@@](CC[C@H]4[C@@]3(C)CCC[C@@]4(C)C(=O)O)(CC1=O)C2 [ISOSTEVIOL]
- fold change (FC): 0.29
